# This is a sample that favours compounds with a hit; in the whole collection about 29% have one here.
# Ecoli WT expand = growth inhibitors of E. coli BW25113 wild type; OD600 absorbance; growth inhibition, % at 100 µM; 98,000 compounds, 0.15% hits;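 active = growth inhibition above about 50% at one test dose, limit read from the data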;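 also: growth measured after 20 h incubation at 37 °C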
# CYP2C19 inhib = inhibitors of human CYP2C19; P33261; CYP2C19 Supersomes, luciferin-H EGE luminescence, 30 min; inhibition, % at 5 µM; 96,000 compounds, 21% hits; AID 778;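 active = CYP2C19 inhibition above a set limit at 5 µM in the primary screen, cut at about 50% in these data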;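 also: plate controls were negative control wells for no effect and 2.5 mM tranylcypromine positive control for full effect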
# Target sequence (P33261 whole entry, looked up): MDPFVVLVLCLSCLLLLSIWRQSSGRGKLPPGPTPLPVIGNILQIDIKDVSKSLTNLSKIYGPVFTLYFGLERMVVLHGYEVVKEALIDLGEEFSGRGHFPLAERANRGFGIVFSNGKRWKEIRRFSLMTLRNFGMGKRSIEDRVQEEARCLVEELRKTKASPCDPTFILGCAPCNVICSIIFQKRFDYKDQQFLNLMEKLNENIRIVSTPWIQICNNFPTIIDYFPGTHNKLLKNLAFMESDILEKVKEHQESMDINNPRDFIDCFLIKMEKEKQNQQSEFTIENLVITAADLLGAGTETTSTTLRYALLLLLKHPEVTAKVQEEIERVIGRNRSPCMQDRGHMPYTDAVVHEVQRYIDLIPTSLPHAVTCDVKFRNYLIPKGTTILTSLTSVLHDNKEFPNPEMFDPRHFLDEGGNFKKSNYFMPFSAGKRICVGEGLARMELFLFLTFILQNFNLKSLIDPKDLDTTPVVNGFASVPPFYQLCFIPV
# CYP2C9 act = CYP2C9 (human) activation; recombinant CYP2C9, luciferin-H conversion, luminescence; hits give high values; factor 1 = untreated enzyme, 0 = blocked; 96,000 compounds, 1.4% hits; P11712; activation factor at 5 µM;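 active = activation factor of 2 or more for CYP2C9 at a 5 µM dose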;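 also: 0 = sulfaphenazole-blocked wells and 1 = vehicle-only wells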
# Ecoli tolC = E. coli tolC mutant growth inhibition; growth inhibition, % at 10 µM (by protocol); 65,000 compounds, 2.2% hits; AID 573; E. coli BW25113 tolC mutant growth, OD615;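 active = growth inhibition at or above a cutoff equal to the mean over every tested compound plus 3 SD, cut at about 60% in these data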;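 also: growth measured after 20 h incubation at 37 °C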
#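 signal = optical density read at 615 nm | test system = E. coli ΔtolC::kan strain BW25113 | timing = 20 h compound exposure of bacteria at 37 °C | buffer or medium = LB medium plus 50 µg/mL kanamycin | compound dosing = 10 µM final, single dose | evaluation = % inhibition of E. coli growth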
# CYP2C9 inhib = blocks human cytochrome P450 2C9; P11712; CYP2C9 Supersomes, luciferin-H conversion, luminescence; inhibition, % at 5 µM; 96,000 compounds, 20% hits; AID 777;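 active = blocking of liver enzyme CYP2C9 beyond about 50% at 5 µM, limit read from the data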
# CYP2C19 act = activators of human cytochrome P450 2C19 | activation factor at 5 µM | P33261 | recombinant CYP2C19, luciferin-H EGE luminescence; hits give high values; 0 = fully inhibited enzyme, 1 = untreated enzyme | AID 1025 | 96,000 tested, under 10 active;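 active = activation factor of at least 2 at 5 µM in the primary screen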;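 also: 0 = wells with 2.5 mM tranylcypromine and 1 = vehicle-only wells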
# Active calls of the source: *; / = not tested or not shown.
SMILES,Ecoli WT expand,CYP2C19 inhib,CYP2C9 act,Ecoli tolC,CYP2C9 inhib,CYP2C19 act
Cc1cc(C)n(C(C)n2nc(C)cc2C)n1,-3.0,17.4,1.1,-5.0,-8.4,0.8
COc1cc(C(=O)N2CCN(C(=O)C(Cc3cc(C)ccc3C)NC(C)=O)CC2)cc(OC)c1OC (stereo not given),1.0,/,/,-5.5,/,/
Cc1cc(-c2c(C)[nH]n(-c3ccc(Cl)cc3)c2=O)n[nH]1,17.0,30.8,0.5,/,54.7*,0.7
CC(C)C(NC(=O)C1CCCCC1)C(=O)Nc1ccncc1 (stereo not given),-2.0,95.9*,0.1,-22.6,92.2*,0
COC(=O)C1=C(C)NC(=O)C1(NC(=O)CN1CCCC1=O)C(F)(F)F (stereo not given),0.0,/,/,-16.5,/,/
Cc1cccc(CN2C(=O)N/C(=C/c3cc(C)n(-c4ccccn4)c3C)C2=O)c1,-6.0,46.6,0,/,97.5*,0.5
COc1ccccc1CNC(=O)c1cnn2c(C(F)F)cc(C)nc12,2.0,61.1*,2.2*,/,-120.1,0.4
COc1ccccc1NC(=O)C1(C)Cc2ccccc2C(=O)O1 (stereo not given),6.0,40.0,2.3*,-10.9,-133.6,0.6
Cc1nc2nc(SCC(N)=O)[nH]c2cc1Br,6.0,3.6,0.9,-28.7,8.6,1
CCc1ccc(-c2nc(-c3ccncc3)no2)cc1,1.0,98.7*,0.2,11.5,84.4*,0
COc1ccc(C(C)=O)cc1CSc1nc2ccccc2o1,-10.0,41.4,0.4,21.1,56.3*,0.6
Cc1ccc(C)c(-c2nc3cc(N)ccc3o2)c1,8.0,28.0,0.8,14.4,16.9,0.7
COCCNC(=O)c1nn(-c2cc(OC)cc(OC)c2)c(=O)c2ccccc12,5.0,9.1,0.8,-2.0,19.8,0.9
CCCCOC(=O)Cn1c(=O)c2c(nc(Br)n2Cc2ccccc2)n(C)c1=O,-8.0,89.4*,0.2,24.0,78.5*,0.1
COC(=O)CSc1nnc(CNc2ccc(OC)cc2)n1C,1.0,57.9*,1,-40.7,-4.5,0.4
CCN(CCNC(=O)c1cc(C)nn1-c1ccccc1)c1ccccc1,6.0,79.4*,0.8,20.7,16.5,0.2
C=CCN1C(=O)CSC1=Nc1ccc(O)cc1,12.0,-9.4,1.3,/,-32.3,1.1
C/C(CC(=O)NCCCN1CCOCC1)=N\NC(=O)COc1ccc(Cl)cc1,7.0,-3.7,1.1,/,-12.2,1
CCCCn1c2c(c3ccccc31)CCc1nonc1-2,/,-5.1,1,50.2,-0.5,1.1
Cc1ccccc1N(CC(=O)NCc1ccc2c(c1)OCO2)C(=O)CCC(=O)Nc1ccccn1,7.0,49.8,0.5,3.2,48.8,0.5
NC(=O)CNC(=O)[C@@H]1CC2(CC(c3cccc(Br)c3)=NO2)CN1C(=O)c1ccc(Br)cc1 (stereo not given in full),14.0,18.5,0.8,/,17.5,0.8
Cc1ccccc1Nc1nc(CSc2nnnn2-c2ccccc2)cs1,-9.0,93.7*,0.5,/,50.6*,0.1
CC(C)(C)n1nnnc1C(c1ccncc1)N1CCN(c2ccc(O)cc2)CC1 (stereo not given),4.0,49.3,0.2,/,75.7*,0.5
Cc1ccc(Cl)cc1N1CCN(C(=O)C2CCN(S(=O)(=O)c3c(C)nn(C)c3C)CC2)CC1,-6.0,35.2,1.8,57.2,-75.5,0.6
Cc1cc2c(=O)n(Cc3ccco3)c(SCC(=O)N3CCCc4ccccc43)nc2s1,-14.0,32.1,0.1,43.5,90.5*,0.7
SMILES,Ecoli WT expand,CYP2C19 inhib,CYP2C9 act,Ecoli tolC,CYP2C9 inhib,CYP2C19 act
Cc1ccc(-c2noc(-c3cccs3)n2)cc1,3.0,4.4,1.1,11.9,-7.1,1
O=C1CSC(c2nn(-c3ccccc3)cc2-c2cc3ccccc3oc2=O)N1Cc1ccco1 (stereo not given),-15.0,55.3*,0.2,41.3,83.9*,0.4
O=C(OCC#CCSc1nnc(-c2cccc3ccccc23)o1)c1ccco1,-16.0,2.4,2.1*,/,-106.7,1
COc1ccc(OC)c(C(=O)c2oc3ccccc3c2NC(C)=O)c1,4.0,98.1*,0.5,0.9,48.8,0
Cc1ccc(C2(C(F)(F)F)NC(=O)N3CCN=C3S2)cc1 (stereo not given),8.0,76.1*,1,1.9,-4.2,0.2
CC(C)N(Cc1nc(-c2ccccc2)no1)C(=O)CN(C)S(=O)(=O)c1ccccc1,-3.0,79.4*,0.3,-1.0,69.1*,0.2
O=C(Oc1cccc(Br)c1)c1cccnc1,18.0,2.8,1.1,0.5,-9.7,1
Cc1oc(-c2ccc(Cl)cc2)[n+]([O-])c1C,-6.0,3.4,0.8,-7.4,15.0,1
COc1cccc(-c2nnn(CC(=O)Nc3cc(OC)c(NC(=O)c4ccco4)cc3OC)n2)c1,2.0,35.0,0.5,/,54.1*,0.7
COc1cc(OC)c(S(=O)(=O)NCc2ccco2)cc1S(=O)(=O)NCc1ccco1,7.0,-8.7,1.1,-5.2,-6.8,1.1
C=CCn1c(Cc2c[nH]c3ccccc23)nnc1SCC(=O)NCc1ccccc1,3.0,8.3,0.8,/,21.2,0.9
Cc1ccccc1N(CC(=O)N/N=C/c1cc(C)n(-c2ccccc2C)c1C)S(C)(=O)=O,1.0,9.6,0.4,/,58.1*,0.9
O=C(Nc1ccccc1)O/N=C/c1ccncc1,6.0,69.8*,0.4,/,59.7*,0.3
CCOC(=O)c1cnc2ccc(OCC)cc2c1N1CCN(c2ccccc2OC)CC1,-17.0,76.8*,0.1,/,94.0*,0.2
CCOC(=O)Nc1sc(NS(=O)(=O)c2ccc(C)cc2)nc1C,1.0,4.0,0.4,/,57.8*,1
Cc1cc(C(=O)COC(=O)CCc2nc3ccccc3s2)c(C)n1C,5.0,14.7,1.9,38.6,-85.7,0.9
N#Cc1ccc(Oc2nc(Nc3ccc(F)cc3)nc(N3CCCC3)n2)cc1,-6.0,5.2,0.9,/,5.9,0.9
O=C1C2C(C(=O)N1Cc1cccnc1)C1C=CC2C12CC2 (stereo not given),4.0,65.9*,1,-12.8,-1.0,0.3
OCn1ncn(-c2ccccc2)c1=S,2.0,11.2,0.9,-15.0,7.6,0.9
CCOC(=O)CNC(=O)CSc1nnnn1-c1ccc(C)c(C)c1,3.0,17.2,2.6*,-0.6,-162.8,0.8
Cc1ccc(-c2nnc3ccc(SCC(=O)N4CCCCC4)nn23)cc1,/,/,/,6.6,/,/
CCOc1ccc(C(=O)NCC(=O)OCC(=O)Nc2ccccc2OC)cc1,3.0,45.5,1.2,/,-20.6,0.5
COc1ccc2oc(=O)c(C(=O)N3CCN(C45CC6CC(CC(C6)C4)C5)CC3)cc2c1,/,/,/,-0.6,/,/
Cc1ccc(N2C(=O)CC3(CC4C=CC3C4)C2=O)cc1 (stereo not given),3.0,37.2,0.2,1.9,80.9*,0.6
C=CC1C(N2CCOCC2)C(C)(C)S1(=O)=O (stereo not given),1.0,-1.7,1.2,-5.6,-19.6,1
